Measured values taken from ChEMBL document CHEMBL2417545, “6-methoxy-7-benzofuranoxy and 6-methoxy-7-indolyloxy analogues of 2-[2-(2,6-Dimethoxyphenoxy)ethyl]aminomethyl-1,4-benzodioxane (WB4101):1 discovery of a potent and selective α1D-adrenoceptor antagonist” (J Med Chem, 2013).

Columns and labels:
[1] = target: T1, Alpha-1A adrenergic receptor (Homo sapiens, UniProt P35348); test: Displacement of [3H]prazosin from human alpha-1A adrenoreceptor expressed in CHO cells after 30 mins; assay type: cell-based
T1 sequence (P35348 whole entry): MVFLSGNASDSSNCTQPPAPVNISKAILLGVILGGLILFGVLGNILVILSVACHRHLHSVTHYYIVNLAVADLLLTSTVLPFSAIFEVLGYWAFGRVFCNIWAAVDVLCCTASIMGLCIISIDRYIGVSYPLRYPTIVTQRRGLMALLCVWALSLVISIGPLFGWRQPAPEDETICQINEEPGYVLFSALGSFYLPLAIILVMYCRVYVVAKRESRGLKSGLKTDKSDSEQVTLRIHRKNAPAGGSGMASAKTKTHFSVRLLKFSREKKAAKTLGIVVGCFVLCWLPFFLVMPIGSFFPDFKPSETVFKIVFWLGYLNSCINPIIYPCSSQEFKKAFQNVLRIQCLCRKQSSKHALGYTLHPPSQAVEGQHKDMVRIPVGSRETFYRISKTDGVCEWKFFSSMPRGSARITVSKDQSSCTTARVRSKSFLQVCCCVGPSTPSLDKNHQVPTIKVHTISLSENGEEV
Method in brief: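 Membranes from CHO cells expressing each α₁-AR subtype, incubated 30 min at 25 °C in 50 mM Tris HCl pH 7.7 with 10 μM pargyline and 0.1% ascorbic acid, plus 0.5 nM [³H]prazosin and varying test compound concentrations. Nonspecific binding was defined with 1 μM prazosin.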

[2] = target: T2, Alpha-1A adrenergic receptor (Rattus norvegicus, UniProt P43140); test: Antagonist activity at alpha-1A adrenoreceptor in Sprague-Dawley rat prostatic vas deferens assessed as inhibition of noradrenaline-induced tissue contraction after 30 mins by Schild plot analysis; conditions: read-out: pA2 (converted)
T2 sequence (P43140 whole entry): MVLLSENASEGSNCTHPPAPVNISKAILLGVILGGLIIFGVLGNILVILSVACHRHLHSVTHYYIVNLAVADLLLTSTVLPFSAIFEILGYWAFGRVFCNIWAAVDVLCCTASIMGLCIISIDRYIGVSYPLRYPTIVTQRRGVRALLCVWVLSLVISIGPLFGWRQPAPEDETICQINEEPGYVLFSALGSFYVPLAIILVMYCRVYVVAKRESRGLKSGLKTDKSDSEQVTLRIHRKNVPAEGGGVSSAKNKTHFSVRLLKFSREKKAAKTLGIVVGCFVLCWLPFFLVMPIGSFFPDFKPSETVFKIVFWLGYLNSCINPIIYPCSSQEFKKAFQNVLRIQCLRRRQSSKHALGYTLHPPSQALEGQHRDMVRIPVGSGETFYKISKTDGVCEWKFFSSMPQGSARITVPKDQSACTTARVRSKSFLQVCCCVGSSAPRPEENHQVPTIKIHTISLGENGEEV
Method in brief: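 Cumulative isotonic (−)-noradrenaline curves were run at 30 min intervals, the first discarded and the second taken as control, then a third after 30 min with antagonist. pA₂ from Schild plot, at least three antagonist concentrations, each tested 3−5 times.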

[3] = target: T3, Alpha-1D adrenergic receptor (Rattus norvegicus, UniProt P23944); test: Antagonist activity at alpha-1D adrenoreceptor in Sprague-Dawley rat thoracic aorta assessed as inhibition of noradrenaline-induced tissue contraction after 30 mins by Schild plot analysis; conditions: read-out: pA2 (converted)
T3 sequence (P23944 whole entry): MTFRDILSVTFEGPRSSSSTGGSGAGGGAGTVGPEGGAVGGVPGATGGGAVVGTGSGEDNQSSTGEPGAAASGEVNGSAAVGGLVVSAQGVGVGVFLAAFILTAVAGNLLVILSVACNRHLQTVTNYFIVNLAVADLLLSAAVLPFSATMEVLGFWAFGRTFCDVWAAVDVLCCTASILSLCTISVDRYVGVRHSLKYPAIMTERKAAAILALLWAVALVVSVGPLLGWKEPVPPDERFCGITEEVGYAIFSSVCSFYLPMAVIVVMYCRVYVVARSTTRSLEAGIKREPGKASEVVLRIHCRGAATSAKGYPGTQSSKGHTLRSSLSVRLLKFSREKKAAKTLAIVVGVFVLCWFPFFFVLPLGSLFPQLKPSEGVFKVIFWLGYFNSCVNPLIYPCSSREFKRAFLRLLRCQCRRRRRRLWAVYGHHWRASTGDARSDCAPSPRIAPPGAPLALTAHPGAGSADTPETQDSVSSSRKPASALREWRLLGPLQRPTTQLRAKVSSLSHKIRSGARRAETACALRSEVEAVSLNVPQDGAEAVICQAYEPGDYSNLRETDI
Method in brief: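 Endothelium-denuded helicoid aortic strips, about 1.5 cm, with denudation confirmed by absent acetylcholine relaxation. Strips were equilibrated ≥1 h at 1 g tension and cumulative (−)-noradrenaline curves recorded, the first two discarded and the third taken as control; a fourth followed 30 min antagonist equilibration. pA₂ from Schild plot, 3−5 repeats per concentration.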

Row | Ki [1] [nM] | Kb [2] [nM] | Kb [3] [nM] | SMILES
1 | 0.49 | 5.5 | 0.977 | COc1ccc2ccoc2c1OCCNC[C@H]1COc2ccccc2O1.Cl
2 | 178 | 4.9 | 3.02 | COc1ccc2cc[nH]c2c1OCCNC[C@H]1COc2ccccc2O1
3 | 3.8 | 9.33 | 2.4 | COc1ccc2c(c1OCCNC[C@H]1COc3ccccc3O1)NCC2.Cl.Cl
4 | 2 | 33.9 | 0.263 | COc1ccc2c(c1OCCNC[C@H]1COc3ccccc3O1)OCC2.Cl
